Our source for the Activity values is ChEMBL document CHEMBL1156509, “Survival in the presence of antifungals: genome-wide expression profiling of Aspergillus niger in response to sublethal concentrations of caspofungin and fenpropimorph” (2007).

Activity calls are given as the source filed them. The calls are words filed in the database; no cut-off is given here.

Holding throughout (type): functional, organism-based
The subject of assay [1] is Aspergillus niger. The experiment in a line: Antifungal activity against Aspergillus niger RD6.47 at 104.2 ug/mL by microtiter plate. The method, boiled down:
(§1)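 Reporter conidia (2×10^4 per well) were pre-grown 6 h at 37 °C in 2× CM in glass-bottom plates. An equal volume of a 2-fold dilution series (seven concentrations) was added, then 3 h at 30 °C. Medium was discarded and adherent germlings imaged. Growth inhibition was scored 0/1/2 from hyphal length.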

Assay [2] deals with Aspergillus niger. The experiment in a line: Antifungal activity against Aspergillus niger JvD1.1 at 104.2 ug/mL by microtiter plate. The method, boiled down: as §1
The subject of assay [3] is Aspergillus niger. The experiment in a line: Induction of GFP tagged PagsA-H2B expression in Aspergillus niger RD6.47 at 104.2 ug/mL by fluorescence microscopy. The method, boiled down:
(§2)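 agsA promoter-GFP reporters, cytoplasmic (JvD1.1) or nuclear H2B-targeted (RD6.47). Germlings pre-grown 6 h at 37 °C in 2× CM, exposed 3 h at 30 °C to seven 2-fold dilutions. GFP levels were scored by fluorescence microscopy as 0 (basal), 1 (intermediate) or 2 (high). Controls: gpdA-H2B-GFP strain MA26.1 (positive), N402 (negative).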

For assay [4], the system named is Aspergillus niger. The experiment in a line: Induction of GFP tagged PagsA expression in Aspergillus niger JvD1.1 at 104.2 ug/mL by fluorescence microscopy. The method, boiled down:
as §2

Take `C[C@@H]1C[C@@H]([C@H](O)CC2CC(=O)NC(=O)C2)C(=O)[C@@H](C)C1`: the result in assay [1] and in assay [2] was Active. Also, the result in assay [3] and in assay [4] was inactive.

On to `Cc1cc(C2CC2)nc(Nc2ccccc2)n1`, for which the outcome in assay [3] and in assay [4] was Active.

For the compound `Fc1ccc([C@]2(Cn3cncn3)O[C@H]2c2ccccc2Cl)cc1`, the result in assay [1], in assay [2], in assay [3] and in assay [4] was inactive.
